Consider two compounds from paper PMC10256642 (Clinical Pharmacokinetics, 2023).

Entries after “also recorded” stand apart in the source; their conditions may differ. Like-named read-outs stand apart in the source and are kept apart here.

Data set [1] is described as follows: Immunogenicity: antidrug antibodies. Type of data set: in vivo, human. The following applies: 100 µg s.c. single dose; baseline, 7 and 28 days after treatment. In short, it runs like this:
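Open-label single subcutaneous dose of test compound (100 µg, lower abdomen, fasted) in adults with normal or impaired renal function. Antidrug antibody titers were measured at baseline, 7 and 28 days post-dose, or at early discontinuation. Cross-reactivity to GLP-1 and glucagon was also recorded. Treatment-emergent incidence is treatment-induced plus treatment-boosted ADA. Analysed in all treated participants with ADA readings.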

Data set [2] is classed as in vivo, human. The following applies: 100 µg s.c. single dose. In short, it runs like this:
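Adults aged 18–85 (BMI 17–40 kg/m2) were grouped by Cockcroft–Gault CrCl and given a single subcutaneous 100 µg dose of test compound. Fasting ran from ≥8 h before to 4 h after dosing, with no fluids 1 h before to 2 h after. Adverse events, vitals, ECG, telemetry and laboratory tests were monitored inpatient for 72 h, then outpatient at days 7±1 and 28±2. TEAEs were coded by MedDRA 21.0, counting each once at highest severity.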

For data set [3] the following is noted: 5–300 µg dose range; previously demonstrated, no reference given; cited from earlier work.
The conditions of data set [4]: cited from earlier work.
For data set [5] the following is noted: severe renally impaired and ESRD subjects; cited from earlier work.
The conditions of data set [6]: in vitro studies; cited from earlier work.

Take `CCCCCCCCCCCCCCCC(=O)N[C@@H](CCC(=O)NCCCC[C@H](NC(=O)[C@H](CC(=O)O)NC(=O)[C@H](CO)NC(=O)[C@@H](NC(=O)[C@H](Cc1ccccc1)NC(=O)[C@@H](NC(=O)CNC(=O)[C@H](CCC(N)=O)NC(=O)[C@H](CO)NC(=O)[C@@H](N)Cc1c[nH]cn1)[C@@H](C)O)[C@@H](C)O)C(=O)N[C@@H](CO)C(=O)N[C@@H](CCC(=O)O)C(=O)N[C@@H](Cc1ccc(O)cc1)C(=O)N[C@@H](CC(C)C)C(=O)N[C@@H](CC(=O)O)C(=O)N[C@@H](CO)C(=O)N[C@@H](CCC(=O)O)C(=O)N[C@@H](CCCNC(=N)N)C(=O)N[C@@H](C)C(=O)N[C@@H](CCCNC(=N)N)C(=O)N[C@@H](CC(=O)O)C(=O)N[C@@H](Cc1ccccc1)C(=O)N[C@H](C(=O)N[C@@H](C)C(=O)N[C@@H](Cc1c[nH]c2ccccc12)C(=O)N[C@@H](CC(C)C)C(=O)N[C@@H](CCC(=O)O)C(=O)N[C@@H](C)C(=O)NCC(=O)NCC(=O)O)C(C)C)C(=O)O` [cotadutide]: in data set [1], the “Antidrug antibody (ADA) results” value was “No positive antidrug antibody results; also recorded: No confirmed positive ADA results”. The compound also displayed an Incidence of headache in data set [2] (10 of 37 individuals) of 27.0%. Besides, the results for the Incidence of nausea in data set [2] (12 of 37 individuals) and in data set [2] (normal renal function group) were 32.4% and 38%, respectively. The Incidence of vomiting is recorded as 35.1% in data set [2] (13 of 37 individuals) and 38% in data set [2] (normal renal function group). In data set [2] (all groups), the “Severity of TEAEs” value is “mostly mild to moderate in severity”. In addition, the “Incidence of TEAE” value in data set [2] (all patients, 22 of 37) stood at 59.5%; in data set [2] (lower moderate renal impairment group, 8 of 11 patients), 72.7%; in data set [2] (upper moderate renal impairment group, 3 of 7 patients), 42.9%. In addition, in data set [2] (renal impairment groups), the “Incidence of nausea, range” value is given as 29–38%. Also, in data set [2] (renal impairment groups), the “Incidence of vomiting, range” value is recorded as 18–50%. Moreover, the “Deaths or other serious TEAEs” value in data set [2] (study period) is on record as “no deaths or other serious TEAEs”. For the same compound, the “PK profile (dose and time dependence)” value in data set [3] was “linear and time-independent PK profile”. In data set [4] (32-day treatment with cotadutide 50–300 µg, T2D and stage 3 CKD with micro- and macroalbuminuria), the “Urine albumin-to-creatinine ratio vs placebo” value is “reduced urine albumin-to-creatinine ratio”. Moreover, the “Participants with a serious TEAE deemed related to cotadutide” value in data set [4] (once-daily cotadutide titrated to 50–300 µg for 32 days, moderate renal impairment and T2D, 1 of 21 participants) is given as 4.8%.

Consider “exenatide: GLP-1 receptor agonist exenatide (exendin-4)”, for which the “Tolerability and PK in severe renal impairment and ESRD” value in data set [5] was “poor tolerability and significant changes in PK”. Moreover, the “Primary cleavage sites (metabolized specifically in the kidney)” value in data set [6] was “after amino acids (AA)-21 and -22”.
